In brackets after ≈: the same amount, converted by molar mass.
Assays:
Type in all cases: functional
[1] = tested on: E6SM; experiment: Minimum inhibitory conc. for 50% inhibition of vesicular stomatitis virus induced cytopathicity in E6SM cells; details: Homo sapiens
[2] = tested on: E6SM; experiment: Minimum inhibitory conc. for 50% inhibition of vaccinia virus induced cytopathicity in E6SM cells; details: Homo sapiens
[3] = tested on: E6SM; experiment: Minimum inhibitory conc. for 50% inhibition of HSV-1 (KOS) virus induced cytopathicity in E6SM cells; details: Homo sapiens
[4] = tested on: HEL; experiment: Minimum inhibitory conc. for 50% inhibition of growth in HEL cells; details: Homo sapiens
Method in brief: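 HEL cell cytotoxicity was measured as inhibition of normal cell growth. The value is the concentration inhibiting growth by 50%.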

[5] = tested on: E6SM; experiment: Minimum inhibitory conc. for 50% inhibition of TK HSV-1 (B2006) virus induced cytopathicity in E6SM cells; details: Homo sapiens
Method in brief: (§1)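 Confluent E6SM or Vero monolayers were infected with 100 CCID50 of virus and allowed 1 h of adsorption. Residual virus was then removed. Cultures were incubated with compound in serial dilutions (400, 200, 100, ... µg/mL). Cytopathicity was scored when it was complete in the untreated infected controls.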

[6] = tested on: E6SM; experiment: Minimum inhibitory conc. for 50% inhibition of HSV-2 (G) virus induced cytopathicity in E6SM cells; details: Homo sapiens; method in brief: as §1
[7] = tested on: E6SM; experiment: Minimum inhibitory conc. for 50% inhibition of alteration of morphology in E6SM cells; details: Homo sapiens
Method in brief: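 Toxicity in E6SM, HeLa or Vero cultures was judged by microscopically visible alteration of normal cell morphology. The value is the concentration producing this alteration (50%).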

[8] = tested on: E6SM; experiment: Minimum inhibitory conc. for 50% inhibition of HSV-1 (F) virus induced cytopathicity in E6SM cells; details: Homo sapiens; method in brief: as §1
[9] = tested on: E6SM; experiment: Minimum inhibitory conc. for 50% inhibition of HSV-2 (196) virus induced cytopathicity in E6SM cells; details: Homo sapiens; method in brief: as §1
[10] = tested on: HEL; experiment: Minimum inhibitory conc. for 50% inhibition of TK-VZV (YS/R) virus plaque formation in HEL cells; details: Homo sapiens
[11] = tested on: HEL; experiment: Minimum inhibitory conc. for 50% inhibition of VZV (YS) virus plaque formation in HEL cells; details: Homo sapiens
[12] = tested on: E6SM; experiment: Minimum inhibitory conc. for 50% inhibition of HSV-1 (McIntyre) virus induced cytopathicity in E6SM cells; details: Homo sapiens
[13] = tested on: HEL; experiment: Minimum inhibitory conc. for 50% inhibition of VZV (OKA) virus plaque formation in HEL cells; details: Homo sapiens
[14] = tested on: E6SM; experiment: Minimum inhibitory conc. for 50% inhibition of HSV-2 (Lyons) virus induced cytopathicity in E6SM cells; details: Homo sapiens; method in brief: as §1
[15] = tested on: HEL; experiment: Minimum inhibitory conc. for 50% inhibition of TK VZV (07/1) virus plaque formation in HEL cells; details: Homo sapiens
[16] = tested on: HEL; experiment: Minimum inhibitory conc. for 50% inhibition of CMV (AD-169) virus plaque formation in HEL cells; details: Homo sapiens
Method in brief: (§2)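 HEL cell cultures were inoculated with 100 CCID50 of virus and allowed 1 h of adsorption. Residual virus was then removed. Cultures were incubated with compound at graded concentrations (400, 200, 100, ... µg/mL). Read-out was virus plaque formation, scored when the infected controls were fully affected. The value is the concentration reducing plaque formation by 50%.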

[17] = tested on: HEL; experiment: Minimum inhibitory conc. for 50% inhibition of CMV (Davis) virus plaque formation in HEL cells; details: Homo sapiens; method in brief: as §2
[18] = tested on: HeLa; experiment: Minimum inhibitory conc. for 50% inhibition of Polio-1 virus induced cytopathicity in HeLa cells; details: Homo sapiens
[19] = tested on: HeLa; experiment: Minimum inhibitory conc. for 50% inhibition of vesicular stomatitis virus induced cytopathicity in HeLa cells; details: Homo sapiens
[20] = tested on: Vero; experiment: Minimum inhibitory conc. for 50% inhibition of alteration of morphology in Vero cells; details: Chlorocebus sabaeus
[21] = tested on: Vero; experiment: Minimum inhibitory conc. for 50% inhibition of Sindbis virus induced cytopathicity in Vero cells; details: Chlorocebus sabaeus; method in brief: as §1
[22] = tested on: Vero; experiment: Minimum inhibitory conc. for 50% inhibition of Reo-1 virus induced cytopathicity in Vero cells; details: Chlorocebus sabaeus; method in brief: as §1
[23] = tested on: HeLa; experiment: Minimum inhibitory conc. for 50% inhibition of coxsackie B4 virus induced cytopathicity in HeLa cells; details: Homo sapiens
[24] = tested on: HeLa; experiment: Minimum inhibitory conc. for 50% inhibition of morphology […] in HeLa cells; details: Homo sapiens
[25] = tested on: Vero; experiment: Minimum inhibitory conc. for 50% inhibition of forest virus induced cytopathicity in Vero cells; details: Chlorocebus sabaeus; method in brief: as §1
[26] = tested on: Vero; experiment: Minimum inhibitory conc. for 50% inhibition of Parainfluenza-3 virus induced cytopathicity in Vero cells; details: Chlorocebus sabaeus; method in brief: as §1

| Structure (SMILES) | MIC [1] [µg/mL] | MIC [2] [µg/mL] | MIC [3] [µg/mL] | MIC [4] [µg/mL] | MIC [5] [µg/mL] | MIC [6] [µg/mL] | MIC [7] [µg/mL] | MIC [16] [µg/mL] | MIC [17] [µg/mL] | other results |
| --- | --- | --- | --- | --- | --- | --- | --- | --- | --- | --- |
| Nc1nc2c(ncn2COCCO)c(=O)[nH]1 [ACYCLOVIR] | > 200 | > 200 | 0.04 (≈ 0.178 µM) | > 200 | 70 (≈ 311 µM) | 0.07 (≈ 0.311 µM) | 400 (≈ 1780 µM) | – | – | – |
| O=c1[nH]c(=O)n([C@H]2C[C@H](O)[C@@H](CO)O2)cc1/C=C/Br [BRIVUDINE] | > 200 | 0.07 (≈ 0.21 µM) | 0.004 (≈ 0.012 µM) | 150 (≈ 450 µM) | 7 (≈ 21 µM) | > 200 | > 400 | – | – | MIC [8]: 0.01 µg/mL (≈ 0.03 µM); MIC [9]: > 200 µg/mL; MIC [10]: > 50 µg/mL; MIC [11]: 0.002 µg/mL (≈ 0.006 µM); MIC [12]: 0.007 µg/mL (≈ 0.021 µM); MIC [13]: 0.0008 µg/mL (≈ 0.0024 µM); MIC [14]: 100 µg/mL (≈ 300 µM); MIC [15]: 5 µg/mL (≈ 15 µM) |
| Nc1ccn(C[C@@H](CO)OCP(=O)(O)O)c(=O)n1.O.O [CIDOFOVIR] | – | – | – | – | – | – | – | 0.06 | 0.07 | – |
| Nc1nc2c(ncn2COC(CO)CO)c(=O)[nH]1 [GANCICLOVIR] | – | – | – | – | – | – | – | 1.5 (≈ 5.88 µM) | 0.13 (≈ 0.509 µM) | – |
| NC(=O)c1ncn([C@@H]2O[C@H](CO)[C@@H](O)[C@H]2O)n1 [RIBAVIRIN] | – | – | – | – | – | – | – | – | – | MIC [18]: 70 µg/mL (≈ 287 µM); MIC [19]: 4 µg/mL (≈ 16.4 µM); MIC [20]: > 400 µg/mL; MIC [21]: 150 µg/mL (≈ 614 µM); MIC [22]: 70 µg/mL (≈ 287 µM); MIC [23]: 70 µg/mL (≈ 287 µM); MIC [24]: > 200 µg/mL; MIC [25]: 300 µg/mL (≈ 1230 µM); MIC [26]: 70 µg/mL (≈ 287 µM) |

Reference: ChEMBL document CHEMBL1130007, “Carbocyclic oxetanocins lacking the C-3' methylene” (1997)
